In paper PMC10963893 (eBioMedicine, 2024):
Values after ≈ are worked out from the molar mass of the structure shown.

Columns and labels:
[1] = test system: A. baumannii NCTC 13424; assay: Broth micro-dilution MIC / dose-response growth inhibition; type: cell-based, Acinetobacter baumannii; settings: for A. baumannii NCTC 13424 Interp.: S/R interpretation by EUCAST breakpoint, ECOFF or fold vs QC strain; for MIC: Acinetobacter baumannii, NCTC13424, read-out: A. baumannii NCTC 13424 MIC
[2] = test system: K. pneumoniae NCTC 13438; assay: as above; type: cell-based, Klebsiella pneumoniae; settings: for MIC: Klebsiella pneumoniae, NCTC13438, read-out: K. pneumoniae NCTC 13438 MIC; for K. pneumoniae NCTC 13438 Interp.: S/R interpretation by EUCAST breakpoint, ECOFF or fold vs QC strain
[3] = test system: K. pneumoniae Ecl8; assay: as above; type: cell-based, Klebsiella pneumoniae; settings: for MIC: Klebsiella pneumoniae, ECL8, read-out: K. pneumoniae Ecl8 MIC; for K. pneumoniae Ecl8 Interp.: S/R interpretation by EUCAST breakpoint, ECOFF or fold vs QC strain
[4] = test system: primary screening strains (A. baumannii NCTC 13424, K. pneumoniae NCTC 13438, K. pneumoniae Ecl8); assay: HTS / susceptibility assay with the primary screening strains; type: cell-based; settings: 50 mg L^−1, positive control
How it was run: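 Broth microdilution (EUCAST method adapted to 384-well); inoculum 5 × 10^5 CFU mL−1 (OD600 0.0005); static at 37 °C in 5% CO2 for 24 h (K. pneumoniae) or 20 h (A. baumannii); compound at one concentration in duplicate, or two concentrations (1.4–68.0 μM, 0.5% DMSO) singly for one library; OD600 read; % growth inhibition normalised between apramycin 50 mg L−1 and DMSO wells; actives called at 3σ.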

Q: `O=C(O)c1cn(C2CC2)c2cc(N3CCNCC3)c(F)cc2c1=O` [Ciprofloxacin] was tested. Which “A. baumannii NCTC 13424 Interp.” value [1] did it give?
A: R

Q: What about the MIC [2] of the same compound?
A: > 512 µg/mL

Q: Which results are given for `COc1cc(Cc2cnc(N)nc2N)cc(OC)c1OC` [Trimethoprim]?
A: MIC [3]: 4 µg/mL (≈ 13.8 µM); K. pneumoniae Ecl8 Interp. [3]: S; MIC [1]: 128 µg/mL (≈ 441 µM); A. baumannii NCTC 13424 Interp. [1]: R; MIC [2]: > 512 µg/mL; K. pneumoniae NCTC 13438 Interp. [2]: R

Q: What does the source list for `NCC[C@H](O)C(=O)N[C@@H]1C[C@H](N)[C@@H](O[C@H]2O[C@H](CN)[C@@H](O)[C@H](O)[C@H]2O)[C@H](O)[C@H]1O[C@H]1O[C@H](CO)[C@@H](O)[C@H](N)[C@H]1O` [Amikacin]?
A: MIC [3]: 2 µg/mL (≈ 3.42 µM); K. pneumoniae Ecl8 Interp. [3]: S; MIC [1]: > 512 µg/mL; A. baumannii NCTC 13424 Interp. [1]: R; MIC [2]: 64 µg/mL (≈ 109 µM); K. pneumoniae NCTC 13438 Interp. [2]: R

Q: What does the source list for `CO/N=C(\C(=O)N[C@@H]1C(=O)N2C(C(=O)O)=C(COC(C)=O)CS[C@H]12)c1csc(N)n1` [Cefotaxime]?
A: MIC [3]: 0.06 µg/mL (≈ 0.132 µM); K. pneumoniae Ecl8 Interp. [3]: S; MIC [1]: 512 µg/mL (≈ 1120 µM); A. baumannii NCTC 13424 Interp. [1]: R; MIC [2]: 256 µg/mL (≈ 562 µM); K. pneumoniae NCTC 13438 Interp. [2]: R

Q: With `CN(C)[C@@H]1C(O)=C(C(N)=O)C(=O)[C@@]2(O)C(O)=C3C(=O)c4c(O)cccc4[C@@](C)(O)[C@H]3C[C@@H]12` [Tetracycline] as the compound, how does the MIC [3] read?
A: 1 µg/mL (≈ 2.25 µM)

Q: And the “K. pneumoniae Ecl8 Interp.” value [3]?
A: S ^b

Q: And the MIC [1]?
A: 256 µg/mL (≈ 576 µM)

Q: What about the “A. baumannii NCTC 13424 Interp.” value [1] of the same compound?
A: R ^b

Q: And the MIC [2]?
A: 4 µg/mL (≈ 9 µM)

Q: What about the “K. pneumoniae NCTC 13438 Interp.” value [2] of the same compound?
A: S ^b

Q: Which MIC [3] does the source give for `C[C@@H](O)[C@H]1C(=O)N2C(C(=O)O)=C(S[C@@H]3CN[C@H](C(=O)N(C)C)C3)[C@H](C)[C@H]12` [Meropenem] here?
A: 0.06 µg/mL (≈ 0.156 µM)

Q: What about the “K. pneumoniae Ecl8 Interp.” value [3] of the same compound?
A: S

Q: And the MIC [1]?
A: 64 µg/mL (≈ 167 µM)

Q: What about the “A. baumannii NCTC 13424 Interp.” value [1] of the same compound?
A: R

Q: What about the “K. pneumoniae NCTC 13438 Interp.” value [2] of the same compound?
A: R

Q: With `O=C(N[C@H](CO)[C@H](O)c1ccc([N+](=O)[O-])cc1)C(Cl)Cl` [Chloramphenicol] as the compound, how does the MIC [3] read?
A: 4 µg/mL (≈ 12.4 µM)

Q: What about the “K. pneumoniae Ecl8 Interp.” value [3] of the same compound?
A: S

Q: And the MIC [1]?
A: 64 µg/mL (≈ 198 µM)

Q: And the MIC [2]?
A: 32 µg/mL (≈ 99 µM)

Q: And the “K. pneumoniae NCTC 13438 Interp.” value [2]?
A: R

Q: With `C[C@@H]1O[C@@H]1P(=O)(O)O` [Fosfomycin] as the compound, how does the MIC [3] read?
A: 64 µg/mL (≈ 464 µM)

Q: What about the “K. pneumoniae Ecl8 Interp.” value [3] of the same compound?
A: R

Q: And the MIC [1]?
A: 64 µg/mL (≈ 464 µM)

Q: What about the MIC [2] of the same compound?
A: 16 µg/mL (≈ 116 µM)

Q: And the “K. pneumoniae NCTC 13438 Interp.” value [2]?
A: S

Q: What does the source list for `CC(C)(O/N=C(\C(=O)N[C@@H]1C(=O)N2C(C(=O)[O-])=C(C[n+]3ccccc3)CS[C@H]12)c1csc(N)n1)C(=O)O` [Ceftazidime]?
A: MIC [3]: 0.5 µg/mL (≈ 0.915 µM); K. pneumoniae Ecl8 Interp. [3]: S; MIC [1]: 64 µg/mL (≈ 117 µM); A. baumannii NCTC 13424 Interp. [1]: R; MIC [2]: 512 µg/mL (≈ 937 µM); K. pneumoniae NCTC 13438 Interp. [2]: R

Q: What does the source list for `CNC(C)C1CCC(N)C(OC2C(N)CC(N)C(OC3OCC(C)(O)C(NC)C3O)C2O)O1` (centres unmarked) [Gentamicin]?
A: MIC [3]: 1 µg/mL (≈ 2.09 µM); K. pneumoniae Ecl8 Interp. [3]: S; MIC [1]: > 512 µg/mL; A. baumannii NCTC 13424 Interp. [1]: R; MIC [2]: 4 µg/mL (≈ 8.38 µM); K. pneumoniae NCTC 13438 Interp. [2]: R

Q: With `C[C@H]1[C@H](NC(=O)/C(=N\OC(C)(C)C(=O)O)c2csc(N)n2)C(=O)N1S(=O)(=O)O` [Aztreonam] as the compound, how does the MIC [3] read?
A: 0.25 µg/mL (≈ 0.574 µM)

Q: And the “K. pneumoniae Ecl8 Interp.” value [3]?
A: S

Q: What about the MIC [1] of the same compound?
A: 32 µg/mL (≈ 73.5 µM)

Q: And the MIC [2]?
A: > 512 µg/mL

Q: And the “K. pneumoniae NCTC 13438 Interp.” value [2]?
A: R

Q: Which results are given for `CO/N=C(\C(=O)N[C@@H]1C(=O)N2C(C(=O)[O-])=C(C[N+]3(C)CCCC3)CS[C@H]12)c1csc(N)n1` [Cefepime]?
A: MIC [3]: 0.12 µg/mL (≈ 0.25 µM); K. pneumoniae Ecl8 Interp. [3]: S; MIC [1]: 32 µg/mL (≈ 66.6 µM); A. baumannii NCTC 13424 Interp. [1]: R; MIC [2]: 128 µg/mL (≈ 266 µM); K. pneumoniae NCTC 13438 Interp. [2]: R

Q: What does the source list for `C[C@H]1COc2c(N3CCN(C)CC3)c(F)cc3c(=O)c(C(=O)O)cn1c23` [Levofloxacin]?
A: MIC [3]: 0.12 µg/mL (≈ 0.332 µM); K. pneumoniae Ecl8 Interp. [3]: S; MIC [1]: 32 µg/mL (≈ 88.6 µM); A. baumannii NCTC 13424 Interp. [1]: R; MIC [2]: 128 µg/mL (≈ 354 µM); K. pneumoniae NCTC 13438 Interp. [2]: R

Q: How did the “K. pneumoniae Ecl8 Interp.” value [3] turn out when Polymyxin B was run?
A: S ^c

Q: What about the “A. baumannii NCTC 13424 Interp.” value [1] of the same compound?
A: S ^c

Q: And the “K. pneumoniae NCTC 13438 Interp.” value [2]?
A: S ^c

Q: What does the source list for `CN[C@@H]1[C@@H](O[C@H]2O[C@H](CO)[C@@H](N)[C@H](O)[C@H]2O)OC2C[C@@H](N)[C@@H](O[C@H]3[C@H](O)[C@@H](O)[C@H](N)C[C@@H]3N)OC2[C@@H]1O` (some centres unmarked) [Apramycin]?
A: MIC [3]: 4 µg/mL (≈ 7.41 µM); K. pneumoniae Ecl8 Interp. [3]: S ^c; MIC [1]: 8 µg/mL (≈ 14.8 µM); A. baumannii NCTC 13424 Interp. [1]: S ^c; growth inhibition of primary screening strains [4]: completely inhibited the growth; MIC [2]: 4 µg/mL (≈ 7.41 µM); K. pneumoniae NCTC 13438 Interp. [2]: S ^c

Q: What does the source list for `Cc1cc(NS(=O)(=O)c2ccc(N)cc2)no1` [Sulfamethoxazole]?
A: MIC [3]: 64 µg/mL (≈ 253 µM); K. pneumoniae Ecl8 Interp. [3]: R ^c; MIC [1]: > 512 µg/mL; A. baumannii NCTC 13424 Interp. [1]: R ^c; MIC [2]: > 512 µg/mL; K. pneumoniae NCTC 13438 Interp. [2]: R ^c

Q: What does the source list for Colistin?
A: K. pneumoniae Ecl8 Interp. [3]: S ^b; A. baumannii NCTC 13424 Interp. [1]: S ^b; K. pneumoniae NCTC 13438 Interp. [2]: S ^b

Q: How did the MIC [3] turn out when `CN(C)c1ccc(O)c2c1C[C@H]1C[C@H]3[C@H](N(C)C)C(O)=C(C(N)=O)C(=O)[C@@]3(O)C(O)=C1C2=O` [Minocycline] was run?
A: 2 µg/mL (≈ 4.37 µM)

Q: What about the “K. pneumoniae Ecl8 Interp.” value [3] of the same compound?
A: S ^b

Q: What about the MIC [1] of the same compound?
A: 4 µg/mL (≈ 8.74 µM)

Q: What about the “A. baumannii NCTC 13424 Interp.” value [1] of the same compound?
A: S ^b

Q: What about the MIC [2] of the same compound?
A: 4 µg/mL (≈ 8.74 µM)

Q: And the “K. pneumoniae NCTC 13438 Interp.” value [2]?
A: S ^b

Q: `NC[C@H]1O[C@H](O[C@H]2[C@H](O)[C@@H](O[C@H]3O[C@H](CO)[C@@H](O)[C@H](N)[C@H]3O)[C@H](N)C[C@@H]2N)[C@H](N)C[C@@H]1O` [Tobramycin] was tested. Which MIC [3] did it give?
A: 1 µg/mL (≈ 2.14 µM)

Q: And the “K. pneumoniae Ecl8 Interp.” value [3]?
A: S

Q: What about the MIC [1] of the same compound?
A: > 512 µg/mL

Q: And the “A. baumannii NCTC 13424 Interp.” value [1]?
A: R

Q: What about the MIC [2] of the same compound?
A: 32 µg/mL (≈ 68.4 µM)

Q: What about the “K. pneumoniae NCTC 13438 Interp.” value [2] of the same compound?
A: R

Q: What does the source list for `C[C@@H](O)[C@H]1C(=O)N2C(C(=O)O)=C(SCCN=CN)C[C@H]12` [Imipenem]?
A: MIC [3]: 0.25 µg/mL (≈ 0.835 µM); K. pneumoniae Ecl8 Interp. [3]: S; MIC [1]: 128 µg/mL (≈ 428 µM); A. baumannii NCTC 13424 Interp. [1]: R; MIC [2]: 128 µg/mL (≈ 428 µM); K. pneumoniae NCTC 13438 Interp. [2]: R
